Experimental data as given in ChEMBL document CHEMBL1121486, “Synthesis of nitrosourea derivatives of pyridine and piperidine as potential anticancer agents” (1980).

Key:
Settings in all cases: route intraperitoneal
L1210 [1] = experiment: Compound tested for activity against mouse leukemia L1210 tumor (Intraperitoneally implanted) after single ip injection on day 1 at optimal dose of 100 mg/kg (Dose range 256-16); type: functional
How it was run: (§1)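 L1210 leukaemia implanted intraperitoneally in mice. Compound given over a dose range (mg/kg); optimum dose selected. Survivors for toxicity recorded day 5 post-injection. Measures: T – C body weight difference (g), % T/C, and cures, defined as 30-day survivors.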

L1210 [2] = experiment: Effect of compound on mouse leukemia L1210 tumor (Intraperitoneally implanted) after single dose injected intraperitoneally on day 1 recorded as animal weight difference of the treated and the control (T-C) at OD of 100 mg/kg; type: functional; how it was run: as §1
L1210 [3] = experiment: The effect of compound on mouse leukemia L1210 tumor (Intraperitoneally implanted)after single dose injected intraperitoneally on day 1 […] at OD of 100 mg/kg; type: functional
L1210 [4] = experiment: Compound tested for toxicity against mouse leukemia L1210 tumor (Intraperitoneally implanted) after single ip injection on day 1 at optimal dose (OD) of 100 mg/kg on the 5th day after the injection of the compound; (6/6); type: functional
L1210 [5] = experiment: Compound tested for activity against mouse leukemia L1210 tumor (Intraperitoneally implanted) after single ip injection on day 1 at optimal dose of 100 mg/kg (Dose range 400-12.5); type: functional; how it was run: as §1
L1210 [6] = experiment: Compound tested for toxicity against mouse leukemia L1210 tumor (Intraperitoneally implanted) after single ip injection on day 1 at optimal dose (OD) of 12.5 mg/kg on the 5th day after the injection of the compound; (5/5)

SMILES	Optimal dose (L1210 [1]) [mg/kg]	T-C (L1210 [2]) [g]	T/C (L1210 [3]) [%]	Survival (L1210 [4])	Optimal dose (L1210 [5]) [mg/kg]	Survival (L1210 [6])
CCN1CCCC(NC(=O)N(CCCl)N=O)C1.O=C(O)/C=C\C(=O)O (configuration not stated)	128	-5.9	235	6	–	–
O=C(O)/C=C\C(=O)O.O=NN(CCCl)C(=O)Nc1cccnc1	–	-7	126	–	12.5	5
CCCCN1CCC(NC(=O)N(CCCl)N=O)CC1.O=C(O)/C=C\C(=O)O	64	-3.9	197	6	–	–
